Results published in ChEMBL document CHEMBL1126940, “Synthesis and dopamine receptor modulating activity of lactam conformationally constrained analogues of Pro-Leu-Gly-NH2” (J Med Chem, 1993).
Residues, ends and D or L forms follow the SMILES beside them.

Experiments:
[1] = biological target: T1, Dopamine receptor (Bos taurus) (UniProt Q95136+P20288); assay: In vitro ability to enhance the binding of [3H]ADTN to dopamine receptor obtained from bovine caudate membranes at a concentration of 10E-12 M
How it was run: (§1)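 Striatal synaptosomal membranes from bovine caudate incubated with [3H]ADTN with or without (control) peptide at 10^-12–10^-4 M, in triplicate, 37°C for 10 min, no preincubation; filtered, filters counted by liquid scintillation. Nonspecific binding defined with 10 μM (+)-butaclamol. Result expressed as percent enhancement over control; average ± SEM of three or four experiments; unpaired t-test on dpm.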

[2] = biological target: T1, Dopamine receptor (Bos taurus); assay: In vitro ability to enhance the binding of [3H]ADTN to dopamine receptor obtained from bovine caudate membranes at a concentration of 10E-4 M; how it was run: as §1
[3] = biological target: T1, Dopamine receptor (Bos taurus); assay: In vitro ability to enhance the binding of [3H]ADTN to dopamine receptor obtained from bovine caudate membranes at a concentration of 10E-5 M; how it was run: as §1
[4] = biological target: T1, Dopamine receptor (Bos taurus); assay: In vitro ability to enhance the binding of [3H]ADTN to dopamine receptor obtained from bovine caudate membranes at a concentration of 10E-6 M; how it was run: as §1
[5] = biological target: T1, Dopamine receptor (Bos taurus); assay: In vitro ability to enhance the binding of [3H]-ADTN to dopamine receptor obtained from bovine caudate membranes at a concentration of 10E-7 M; how it was run: as §1
[6] = biological target: T1, Dopamine receptor (Bos taurus); assay: In vitro ability to enhance the binding of [3H]ADTN to dopamine receptor obtained from bovine caudate membranes at a concentration of 10E-8 M; how it was run: as §1
[7] = biological target: T1, Dopamine receptor (Bos taurus); assay: In vitro ability to enhance the binding of [3H]ADTN to dopamine receptor obtained from bovine caudate membranes at a concentration of 10E-9 M; how it was run: as §1
[8] = biological target: T1, Dopamine receptor (Bos taurus); assay: In vitro ability to enhance the binding of [3H]ADTN to dopamine receptor obtained from bovine caudate membranes at a concentration of 10E-10 M; how it was run: as §1
[9] = biological target: T1, Dopamine receptor (Bos taurus); assay: In vitro ability to enhance the binding of [3H]-ADTN to dopamine receptor obtained from bovine caudate membranes at a concentration of 10E-11 M; how it was run: as §1

Structure (SMILES)	Increase [1] [%]	Increase [2] [%]	Increase [3] [%]	Increase [4] [%]	Increase [5] [%]	Increase [6] [%]	Increase [7] [%]	Increase [8] [%]	Increase [9] [%]
NC(=O)CN1CCCC[C@@H](NC(=O)C2CCCN2)C1=O (some centres not stated)	–	17	27	61	38	35	30	15	8
NC(=O)CN1CCC[C@@H](NC(=O)C2CCCN2)C1=O (some centres not stated)	2	–	18	43	16	11	4	3	4
CC(C)C[C@H](NC(=O)[C@@H]1CCCN1)C(=O)NCC(N)=O (H-Pro-Leu-Gly-NH2)	–	–	–	27	–	–	–	–	–
NC(=O)CN1CC[C@H](NC(=O)C2CCCN2)C1=O (some centres not stated)	2.2	1.4	1.6	2.8	5.6	9.2	23	24.4	12

Next, values leading:

Increase [1] [%]	Increase [2] [%]	Increase [3] [%]	Increase [4] [%]	Increase [5] [%]	Increase [6] [%]	Increase [7] [%]	Increase [8] [%]	Increase [9] [%]	Structure (SMILES)
1.5	9.5	22	27	8	5	3.9	2.5	–	NC(=O)CN1C[C@H](NC(=O)C2CCCN2)C1=O (some centres not stated)
4	13	33	38	42	13.5	4.6	3.3	5.5	NC(=O)CN1C(=O)C[C@H](NC(=O)C2CCCN2)C1=O (some centres not stated)
2	7	37	54	30	14	6.8	2.5	2	NC(=O)CN1OC[C@H](NC(=O)C2CCCN2)C1=O (some centres not stated)
